Assay results as given in publication PMC7891373 (Clinical Pharmacology in Drug Development, 2020).
Where two headings read alike, the source gives them in different places. Marks after values point to notes of the source that are not given here.

Tests used:
[1] = cited from earlier work
[2] = format: in vivo, human; details: single oral dose, fasted; for AUC / AUC(0-t) / half-life / Tmax: male, human, plasma, po; for AUC: AUC0‐∞; for AUC(0-t): AUClast, AUC24h; for Tmax: n=24, median (min-max)
In short: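 Healthy Japanese men aged 20–45 y with BMI 18.5 to <30.0 kg/m2, in an open-label randomized 2-period crossover. The 25-mg cohort was split into tablet→capsule and capsule→tablet sequences of 12, each a single fasted oral dose, with a washout of at least 28 days. Venous blood was drawn predose and 0.25–24 h post-dose. Plasma test compound was measured by validated LC-MS/MS (LLOQ 10.0 ng/mL). Parameters came from individual concentration-time profiles (AUClast = AUC24h), giving tablet/capsule geometric mean ratios.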

[3] = Safety and tolerability assessment in the phase 1 study; format: in vivo, human; details: single oral dose 25 or 50 mg, tablet and capsule
In short: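 Healthy Japanese men received single fasted oral 25- or 50-mg tablet and capsule doses in a crossover design, confined at the site around each dose. The safety set was all subjects given at least 1 dose. Adverse events were assessed by clinical interview, physical examination, 12-lead ECG and routine laboratory tests from start of treatment to end of follow-up. Each was coded by MedDRA 17.0 (Japanese) and graded for severity, seriousness and causality.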

CYP2C8 = details: in vitro; cited from earlier work
CYP2C9 = details: in vitro; cited from earlier work

Cc1nc(Cl)c(-c2noc(-c3cc(O)c(O)c([N+](=O)[O-])c3)n2)c(C)c1Cl [BIA 9–1079]
half-life of metabolite ([1]; not assessed in this study): short

Cc1c(Cl)c(C)[n+]([O-])c(Cl)c1-c1noc(-c2cc(O)c(O)c([N+](=O)[O-])c2)n1 [Opicapone]
AUC ([2]; 25 mg, opicapone 25 mg tablet, n=23, mean ± SD): 2530 ± 581 ng·h/mL
AUC(0-t) ([2]; 25 mg, opicapone 25 mg tablet, n=24, mean ± SD): 2480 ± 586 ng·h/mL
half-life ([2]; 25 mg, t1/2, opicapone 25 mg tablet, n=23, mean ± SD): 0.729 ± 0.173 h
Tmax ([2]; 25 mg, opicapone 25 mg tablet): 2 h
AUC ([2]; 50 mg, opicapone 50 mg capsule, n=23, mean ± SD): 4210 ± 1620 ng·h/mL
AUC(0-t) ([2]; 50 mg, opicapone 50 mg capsule, n=24, mean ± SD): 4080 ± 1650 ng·h/mL
half-life ([2]; 50 mg, t1/2, opicapone 50 mg capsule, n=23, mean ± SD): 1.18 ± 0.477 h
Tmax ([2]; 50 mg, opicapone 50 mg capsule): 2 h
CL/F ([2]; opicapone 25 mg capsule, n=24, mean ± SD): 12.9 ± 5.31 L/h
CL/F ([2]; opicapone 25 mg tablet, n=23, mean ± SD): 10.6 ± 3.50 ^b L/h
Geometric Mean Ratio (Tablets/Capsules) of AUC0‐∞ ([2]; opicapone 25 mg, n=24): 1.19
Geometric Mean Ratio (Tablets/Capsules) of AUClast ([2]; opicapone 25 mg, n=24): 1.18
Geometric Mean Ratio (Tablets/Capsules) of Cmax ([2]; opicapone 25 mg, n=24): 1.24
CL/F ([2]; opicapone 50 mg capsule, n=23, mean ± SD): 13.6 ± 5.09 ^b L/h
CL/F ([2]; opicapone 50 mg tablet, n=23, mean ± SD): 10.4 ± 3.20 L/h
Geometric Mean Ratio (Tablets/Capsules) of AUC0‐∞ ([2]; opicapone 50 mg, n=23): 1.27
Geometric Mean Ratio (Tablets/Capsules) of AUClast ([2]; opicapone 50 mg, n=24): 1.28
Geometric Mean Ratio (Tablets/Capsules) of Cmax ([2]; opicapone 50 mg, n=24): 1.42
Serious adverse events ([3]; any group, study period): no serious adverse events
Tolerability ([3]; healthy Japanese subjects): well tolerated
CYP2C8 inhibition (CYP2C8): weak, reversible inhibitor
CYP2C9 inhibition (CYP2C9): weak, reversible inhibitor

Cc1c(Cl)c(C)[n+]([O-])c(Cl)c1-c1noc(-c2cc(OS(=O)(=O)O)c(O)c([N+](=O)[O-])c2)n1 [BIA 9–1103]
half-life of metabolite ([1]; especially following repeated dosing): relatively long
